The text below walks through data of ChEMBL document CHEMBL3864175, “Sulfonamides as Selective NaV1.7 Inhibitors: Optimizing Potency and Pharmacokinetics to Enable in Vivo Target Engagement” (ACS Med Chem Lett, 2016).

Series [1] addresses Sodium channel protein type 9 subunit alpha (Homo sapiens, UniProt Q15858). As to the kind of experiment: Inhibition of human Nav1.7 expressed in HEK293 cells assessed as inhibition of sodium current at holding potential of -125 mV measured for 3 to 5 mins by whole cell voltage clamp method. The format is cell-based.
Series [2] is described as follows: Intrinsic clearance in rat liver microsomes at 1 uM measured after 40 mins in presence of NADPH by LC-MS/MS analysis. The format is ADME. Conditions: read-out: CLH. The gist of the method: (§1)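 Clearance measured in rat or human liver microsomes. Test compound at 1 μM, microsomal protein at 250 μg/mL.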
Background: Microsomes from liver hold many membrane-bound enzymes, among them those of drug oxidation.

Series [3] is described as follows: Apparent permeability in MDCK cells. The format is ADME, cell-based, Canis lupus familiaris. Conditions: dog. The gist of the method:
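Apparent permeability measured in parental MDCK cells.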

Series [4] deals with Sodium channel protein type 5 subunit alpha (Homo sapiens, UniProt Q14524). As to the kind of experiment: Inhibition of human Nav1.5 expressed in HEK293 cells assessed as inhibition of sodium current at holding potential of -125 mV measured for 3 to 5 mins by whole cell voltage clamp method. The format is cell-based.
Sodium channel protein type 5 subunit alpha, sequence (Q14524 whole entry): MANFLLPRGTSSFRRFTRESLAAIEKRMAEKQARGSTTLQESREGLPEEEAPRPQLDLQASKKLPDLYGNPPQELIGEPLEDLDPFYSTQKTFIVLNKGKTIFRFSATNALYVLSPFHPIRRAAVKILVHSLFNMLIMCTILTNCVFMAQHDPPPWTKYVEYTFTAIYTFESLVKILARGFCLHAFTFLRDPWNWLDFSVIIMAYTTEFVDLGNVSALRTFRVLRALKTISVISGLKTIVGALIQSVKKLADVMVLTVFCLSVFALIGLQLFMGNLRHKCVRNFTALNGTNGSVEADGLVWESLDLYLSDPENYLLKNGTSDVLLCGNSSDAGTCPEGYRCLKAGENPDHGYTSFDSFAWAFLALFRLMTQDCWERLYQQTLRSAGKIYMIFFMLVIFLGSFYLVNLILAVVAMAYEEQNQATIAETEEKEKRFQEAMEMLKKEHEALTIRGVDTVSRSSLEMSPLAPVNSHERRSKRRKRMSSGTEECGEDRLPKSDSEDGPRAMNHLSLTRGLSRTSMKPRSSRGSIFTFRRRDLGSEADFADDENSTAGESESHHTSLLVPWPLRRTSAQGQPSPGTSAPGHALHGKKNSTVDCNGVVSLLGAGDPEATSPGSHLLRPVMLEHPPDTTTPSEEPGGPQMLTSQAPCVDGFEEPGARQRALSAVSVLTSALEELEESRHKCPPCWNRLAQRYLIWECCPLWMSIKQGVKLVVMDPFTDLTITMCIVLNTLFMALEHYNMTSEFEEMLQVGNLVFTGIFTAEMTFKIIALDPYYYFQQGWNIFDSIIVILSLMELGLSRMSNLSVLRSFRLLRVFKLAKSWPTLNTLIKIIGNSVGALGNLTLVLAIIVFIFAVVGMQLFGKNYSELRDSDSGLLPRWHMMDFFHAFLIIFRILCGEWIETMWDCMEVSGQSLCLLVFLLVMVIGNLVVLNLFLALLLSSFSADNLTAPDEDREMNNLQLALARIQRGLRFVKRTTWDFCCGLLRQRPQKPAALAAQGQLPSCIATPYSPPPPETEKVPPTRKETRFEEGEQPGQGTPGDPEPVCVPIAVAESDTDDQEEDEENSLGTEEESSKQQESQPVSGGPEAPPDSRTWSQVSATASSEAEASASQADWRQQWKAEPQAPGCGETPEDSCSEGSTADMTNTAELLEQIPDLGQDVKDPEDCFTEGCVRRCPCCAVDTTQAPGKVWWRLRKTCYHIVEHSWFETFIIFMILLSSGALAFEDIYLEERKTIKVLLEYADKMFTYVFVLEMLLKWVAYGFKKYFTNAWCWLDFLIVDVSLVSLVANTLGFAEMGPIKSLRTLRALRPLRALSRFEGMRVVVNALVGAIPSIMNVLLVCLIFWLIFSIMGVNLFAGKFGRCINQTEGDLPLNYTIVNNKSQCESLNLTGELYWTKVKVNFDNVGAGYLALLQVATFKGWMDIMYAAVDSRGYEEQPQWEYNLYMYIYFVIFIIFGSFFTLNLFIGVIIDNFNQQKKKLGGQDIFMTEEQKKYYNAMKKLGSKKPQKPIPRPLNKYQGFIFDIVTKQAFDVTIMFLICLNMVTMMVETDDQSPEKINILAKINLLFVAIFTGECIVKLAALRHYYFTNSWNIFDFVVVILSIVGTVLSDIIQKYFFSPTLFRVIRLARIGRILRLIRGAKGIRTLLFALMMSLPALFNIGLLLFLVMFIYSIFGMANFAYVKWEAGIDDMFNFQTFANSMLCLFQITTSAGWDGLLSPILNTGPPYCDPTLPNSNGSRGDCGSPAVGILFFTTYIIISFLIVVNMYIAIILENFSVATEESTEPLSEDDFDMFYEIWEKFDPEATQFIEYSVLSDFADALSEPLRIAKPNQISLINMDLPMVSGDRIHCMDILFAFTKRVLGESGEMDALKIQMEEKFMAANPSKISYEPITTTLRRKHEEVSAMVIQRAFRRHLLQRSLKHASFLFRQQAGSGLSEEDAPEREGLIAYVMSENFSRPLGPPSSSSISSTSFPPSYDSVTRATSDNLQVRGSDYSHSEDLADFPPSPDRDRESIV
A short description of series [5]: Intrinsic clearance in human liver microsomes at 1 uM measured after 40 mins in presence of NADPH by LC-MS/MS analysis. The format is ADME. Particulars: read-out: CLH. The gist of the method:
as §1

A short description of series [6]: Fraction unbound in rat plasma at 5 uM measured after 45 mins by LC-MS/MS analysis. The format is ADME, cell-free.
A short description of series [7]: Stability in bile duct cannulated Sprague-Dawley rat assessed as parent compound level in bile at 6.67 mg/kg, iv administered through catheter measured after 2 and 4 hrs post dose by LC-MS/MS analysis. Particulars: in vivo. The format is ADME, organism-based.
The nature of series [8]: Drug metabolism in bile duct cannulated Sprague-Dawley rat urine assessed as metabolite formation at 6.67 mg/kg, iv administered through catheter measured after 2 and 4 hrs post dose by LC-MS/MS analysis. The format is ADME, organism-based. Particulars: in vivo.
Series [9] in a line: Dissociation constant, pKa of the compound at pH 1.7 to 11.2 by capillary electrophoresis method. The format is physicochemical. Put shortly:
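pKa values calculated from capillary electrophoresis data collected over pH 1.7 to 11.2.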

A short description of series [10]: Apparent permeability in MDCK cells assessed as drug recovery. Conditions: dog, read-out: Drug recovery. The format is ADME, cell-based, Canis lupus familiaris.
The nature of series [11]: Unbound clearance in rat at 0.5 mg/kg, iv by LC-MS/MS analysis. The format is ADME, organism-based. Particulars: in vivo. The gist of the method:
(§2)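 Male rats, n = 2 per group, dosed intravenously at 0.5 mg/kg as a solution in 100% DMSO. Unbound clearance is derived from total clearance.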

Series [12] can be described thus: Clearance in rat at 0.5 mg/kg, iv by LC-MS/MS analysis. Conditions: in vivo. The format is ADME, organism-based. Put shortly:
as §2

Series [13] in a line: Selectivity index, ratio of IC50 for human Nav1.5 expressed in HEK293 cells to IC50 for human Nav 1.7 expressed in HEK293 cells.

Sodium channel protein type 9 subunit alpha, sequence (Q15858 whole entry): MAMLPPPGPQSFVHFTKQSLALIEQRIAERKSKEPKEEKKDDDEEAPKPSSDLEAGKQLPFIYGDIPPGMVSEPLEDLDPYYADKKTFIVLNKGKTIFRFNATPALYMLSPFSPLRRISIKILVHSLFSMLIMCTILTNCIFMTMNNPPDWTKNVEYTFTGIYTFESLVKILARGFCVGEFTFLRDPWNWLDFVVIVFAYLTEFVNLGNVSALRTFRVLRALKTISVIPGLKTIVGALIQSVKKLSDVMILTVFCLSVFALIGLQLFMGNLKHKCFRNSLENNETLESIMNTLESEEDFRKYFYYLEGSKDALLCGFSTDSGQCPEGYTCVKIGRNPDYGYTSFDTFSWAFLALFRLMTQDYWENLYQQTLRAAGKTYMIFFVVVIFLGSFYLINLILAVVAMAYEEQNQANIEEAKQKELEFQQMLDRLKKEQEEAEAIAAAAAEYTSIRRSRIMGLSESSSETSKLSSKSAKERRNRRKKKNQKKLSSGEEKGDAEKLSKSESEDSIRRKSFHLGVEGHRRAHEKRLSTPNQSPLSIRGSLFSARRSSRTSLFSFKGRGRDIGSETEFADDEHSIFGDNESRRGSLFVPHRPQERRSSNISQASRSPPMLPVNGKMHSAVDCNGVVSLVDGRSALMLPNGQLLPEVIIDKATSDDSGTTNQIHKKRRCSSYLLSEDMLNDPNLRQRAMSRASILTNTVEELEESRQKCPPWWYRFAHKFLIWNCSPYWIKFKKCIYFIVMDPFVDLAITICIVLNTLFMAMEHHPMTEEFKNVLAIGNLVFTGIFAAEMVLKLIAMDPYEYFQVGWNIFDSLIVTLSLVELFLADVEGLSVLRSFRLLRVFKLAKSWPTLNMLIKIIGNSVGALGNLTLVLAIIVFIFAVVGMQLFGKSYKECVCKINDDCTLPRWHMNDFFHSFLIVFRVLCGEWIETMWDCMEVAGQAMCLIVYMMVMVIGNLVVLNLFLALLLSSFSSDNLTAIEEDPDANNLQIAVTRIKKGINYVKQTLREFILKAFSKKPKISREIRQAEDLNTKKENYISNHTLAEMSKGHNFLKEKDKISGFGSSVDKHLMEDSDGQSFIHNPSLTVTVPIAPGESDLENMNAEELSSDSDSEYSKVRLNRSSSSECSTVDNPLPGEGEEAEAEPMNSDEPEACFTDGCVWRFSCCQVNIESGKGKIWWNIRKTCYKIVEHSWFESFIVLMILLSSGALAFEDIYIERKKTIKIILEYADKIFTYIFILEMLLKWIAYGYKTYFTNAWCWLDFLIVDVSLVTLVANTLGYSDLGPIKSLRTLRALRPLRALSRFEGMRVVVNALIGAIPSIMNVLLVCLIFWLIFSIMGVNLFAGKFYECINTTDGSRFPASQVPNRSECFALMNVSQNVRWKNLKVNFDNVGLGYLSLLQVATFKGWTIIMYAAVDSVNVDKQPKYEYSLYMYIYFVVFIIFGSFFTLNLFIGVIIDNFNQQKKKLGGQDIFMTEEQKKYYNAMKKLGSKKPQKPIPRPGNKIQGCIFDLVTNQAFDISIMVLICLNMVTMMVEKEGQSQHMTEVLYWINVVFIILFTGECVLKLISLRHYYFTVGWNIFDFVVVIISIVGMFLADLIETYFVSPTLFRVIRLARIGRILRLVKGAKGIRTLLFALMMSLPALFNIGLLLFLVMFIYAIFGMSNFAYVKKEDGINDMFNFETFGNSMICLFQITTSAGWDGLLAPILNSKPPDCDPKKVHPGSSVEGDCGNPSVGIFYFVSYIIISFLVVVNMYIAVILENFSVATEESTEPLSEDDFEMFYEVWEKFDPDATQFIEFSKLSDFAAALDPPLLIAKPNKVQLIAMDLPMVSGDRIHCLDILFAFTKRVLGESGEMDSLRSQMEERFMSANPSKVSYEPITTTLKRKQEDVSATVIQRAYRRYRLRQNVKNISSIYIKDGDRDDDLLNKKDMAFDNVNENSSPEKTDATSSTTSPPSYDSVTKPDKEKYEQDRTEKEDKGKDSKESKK

Broadly, the IC50 is the point on the concentration scale where inhibition reaches its midpoint. As usually defined, the Papp is the rate of passage across a membrane or cell layer, normalised by area and donor concentration. Broadly, the fraction unbound is free concentration divided by total concentration. As to `COc1cc(C(F)(F)F)ccc1-c1cccc2cc(S(=O)(=O)Nc3ccncn3)ccc12`, the IC50 in series [1] is 510 nM; in series [4] it was greater than 30000 nM. For the same compound, the microsomal CLint at 1 µM in [2] and in series [5] was less than 14 µL/min/mg in each case. In [3], the Papp is 27 ×10⁻⁶ cm/s. The free fraction (fraction unbound) at 0.75 h, 5 µM in series [6] was determined as 0.003.

As to `Cn1nccc1-c1cc(Cl)ccc1-c1cn(C)c2cc(S(=O)(=O)Nc3ncns3)ccc12`, in series [7], the Stability entry is “Stable”. For the same compound, the Drug metabolism result in series [8] is on record as “Metabolite_Notdetected”.

For orientation: pKa means the pH at which an ionisable group is half protonated. A high value points to a weaker acid or stronger base. `O=S(=O)(Nc1ncns1)c1ccc2c(-c3ccc(C(F)(F)F)cc3O)cccc2c1`: the pKa in [9] stood at 3.6. Also, the microsomal CLint at 1 µM was 18 µL/min/mg in series [2] and 25 µL/min/mg in [5]. The Papp in [3] is less than 2 ×10⁻⁶ cm/s. In series [6], this compound gave a fraction unbound at 0.75 h, 5 µM of 0.001.

For the compound `COc1cc(C(F)(F)F)ccc1-c1nccc2cc(S(=O)(=O)Nc3nccs3)cnc12`, the Papp in series [3] worked out at 12 ×10⁻⁶ cm/s. In addition, the IC50 in series [4] is greater than 30000 nM.

For `Cc1cc(C(F)(F)F)ccc1-c1cccc2cc(S(=O)(=O)Nc3ncns3)ccc12`, the pKa in series [9] was determined as 3.6. In addition, the IC50 in series [1] turned out to be 48 nM. Moreover, the recovery in series [10] is less than 50%. The microsomal CLint at 1 µM in series [2] was less than 14 µL/min/mg; in series [5], 15 µL/min/mg. For the same compound, the Papp in [3] is greater than 5 ×10⁻⁶ cm/s. In addition, the free fraction (fraction unbound) at 0.75 h, 5 µM in series [6] turned out to be 0.001.

Usually clearance stands for the rate of elimination divided by the concentration. Lower therefore signals a low capacity for elimination. Consider `COc1cc(C(F)(F)F)ccc1-c1n[nH]c(=O)c2cc(S(=O)(=O)Nc3nccs3)ccc12`, for which the CL free in series [11] amounted to 2670 mL/min/kg. Further, the Papp in series [3] was 3.2 ×10⁻⁶ cm/s. In series [12], the clearance was 40 mL/min/kg. The compound also registered a fraction unbound at 0.75 h, 5 µM in [6] of 0.013.

Compound `COc1cc(C(F)(F)F)ccc1-c1cnnc2cc(S(=O)(=O)Nc3nccs3)ccc12` displayed a CL free in series [11] of 1350 mL/min/kg. Also, the Papp in series [3] is 36 ×10⁻⁶ cm/s. The clearance in series [12] is 18.3 mL/min/kg. Also, the fraction unbound at 0.75 h, 5 µM in [6] came out at 0.014.

In the case of `O=S(=O)(Nc1ncns1)c1ccc2c(-c3ccc(C(F)(F)F)cc3C3=CCNCC3)cccc2c1`, in series [9], the pKa was found to be 3.6. Also, the results for the IC50 in series [1] and in series [4] were 37 nM and greater than 30000 nM, respectively. The microsomal CLint at 1 µM in series [2] and in series [5] was less than 14 µL/min/mg each time. Besides, the Papp in series [3] is 1.3 ×10⁻⁶ cm/s. The same compound gave a clearance in [12] of 90 mL/min/kg. In series [6], this compound yielded a fraction unbound at 0.75 h, 5 µM of 0.1.

Regarding `COc1cc(C(F)(F)F)ccc1-c1cccc2cc(S(=O)(=O)Nc3cncs3)ccc12`, the IC50 in [1] was greater than 30000 nM. In addition, the figures for the microsomal CLint at 1 µM in [2] and in series [5] were 37 µL/min/mg and 46 µL/min/mg, respectively. For the same compound, the Papp in series [3] came out at 28 ×10⁻⁶ cm/s.

As for `COc1cc(C(F)(F)F)ccc1-c1cccc2cc(S(=O)(=O)Nc3ncns3)ccc12`, in [9], the pKa is 3.7. In [1], the concentration for half-maximal inhibition (IC50) was 51 nM. The microsomal CLint at 1 µM in [2] worked out at 18 µL/min/mg; in series [5], 15 µL/min/mg. In addition, in series [3], the apparent permeability (Papp) was 17 ×10⁻⁶ cm/s. In series [12], this compound had a clearance of 86.7 mL/min/kg. Also, the fraction unbound at 0.75 h, 5 µM in series [6] turned out to be 0.001.

Consider `COc1cc(C(F)(F)F)ccc1-c1cccc2cc(S(=O)(=O)Nc3ncccn3)ccc12`, for which the IC50 in [1] was 1500 nM; in series [4], greater than 30000 nM. The microsomal CLint at 1 µM in [2] is less than 14 µL/min/mg; in series [5], 17 µL/min/mg. Also, the Papp in [3] came to 36 ×10⁻⁶ cm/s.

In the case of `N#Cc1cc(S(=O)(=O)Nc2ncns2)ccc1Oc1ccc(C(F)(F)F)cc1-c1cn[nH]c1`, the microsomal CLint at 1 µM in series [2] stood at 39 µL/min/mg. Moreover, the Papp in series [3] is less than 1 ×10⁻⁶ cm/s. Moreover, the IC50 in series [4] was greater than 30000 nM. In [12], this compound showed a clearance of 65 mL/min/kg.

With `COc1cc(C(F)(F)F)ccc1-c1cccc2cc(S(=O)(=O)Nc3nccs3)ccc12`, in [9], the pKa stood at 6.7. Besides, the IC50 in series [1] amounted to 590 nM; in series [4], 21000 nM. The microsomal CLint at 1 µM in series [2] was 52 µL/min/mg; in series [5] it was 25 µL/min/mg. In addition, in series [11], the CL free worked out at 817 mL/min/kg. In addition, the Papp in [3] was found to be 12 ×10⁻⁶ cm/s. This compound also had a clearance in series [12] of 0.817 mL/min/kg. The fraction unbound at 0.75 h, 5 µM in [6] stood at 0.001.

`O=S(=O)(Nc1ncns1)c1ccc2c(-c3ccc(C(F)(F)F)cc3Br)cccc2c1`: in series [9], the pKa was 3.6. The figures for the IC50 in [1] and in [4] were 160 nM and 21000 nM, respectively. Further, the recovery in series [10] was less than 50%. Besides, the microsomal CLint at 1 µM in [2] and in [5] was less than 14 µL/min/mg in each case. Further, the CL free in series [11] came to 1330 mL/min/kg. Moreover, the Papp in series [3] is greater than 5 ×10⁻⁶ cm/s. This compound also gave a clearance in series [12] of 4 mL/min/kg. The same compound yielded an unbound share (fraction unbound) at 0.75 h, 5 µM in series [6] of 0.003.

Compound `COc1cc(C(F)(F)F)ccc1-c1nccc2cc(S(=O)(=O)Nc3nccs3)ccc12` had a CL free in [11] of 250 mL/min/kg. In addition, the Papp in series [3] amounted to 34 ×10⁻⁶ cm/s. Also, the IC50 in series [4] is greater than 30000 nM. Moreover, the clearance in series [12] was 3 mL/min/kg. In [6], the fraction unbound at 0.75 h, 5 µM came to 0.012.

With `Cn1nccc1-c1cc(C(F)(F)F)ccc1-c1cccc2cc(S(=O)(=O)Nc3ncns3)ccc12`, the microsomal CLint at 1 µM in series [2] turned out to be 21 µL/min/mg. Moreover, the Papp in series [3] is less than 2 ×10⁻⁶ cm/s. The compound further gave a clearance in series [12] of 158 mL/min/kg.

On to `Cn1nccc1-c1cc(C(F)(F)F)ccc1-c1cn(C)c2cc(S(=O)(=O)Nc3ncns3)ccc12`, for which the half-inhibitory concentration (IC50) is 120 nM in series [1] and greater than 30000 nM in series [4]. Further, in [2], the microsomal CLint at 1 µM was 19 µL/min/mg. In series [13], the “Ratio IC50” value is reported as greater than 200. Also, the Papp in series [3] amounted to 1.3 ×10⁻⁶ cm/s. In series [12], this compound had a clearance of 68.3 mL/min/kg.

With `COc1cc(C(F)(F)F)ccc1-c1cccc2cc(S(=O)(=O)Nc3cscn3)ccc12`, the pKa in [9] was 7.2. The IC50 in series [1] was 1400 nM; in [4] it was 21000 nM. The microsomal CLint at 1 µM in series [2] and in [5] was less than 14 µL/min/mg in each case. For the same compound, the Papp in series [3] amounted to 27 ×10⁻⁶ cm/s.

For the compound `COc1cc(C(F)(F)F)ccc1-c1cccc2cc(S(=O)(=O)Nc3ccccn3)ccc12`, the IC50 in [1] is greater than 30000 nM. The results for the microsomal CLint at 1 µM in series [2] and in series [5] were 25 µL/min/mg and 16 µL/min/mg, respectively. In addition, the Papp in series [3] is 9.5 ×10⁻⁶ cm/s.
